Laboratory results published in ChEMBL document CHEMBL1155709, “Eleven novel diarylheptanoids and two unusual diarylheptanoid derivatives from the seeds of Alpinia blepharocalyx” (2001).

Experiments:
[1] = Cytotoxicity against mouse 26-L5 cells by MTT assay; format: functional; details: read-out: ED50 (the source's name)
In short: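 Murine colon 26-L5 carcinoma cells grown in RPMI-1640 with 10% fetal calf serum, 0.1% NaHCO3 and 2 mM glutamine. MTT assay compared viability in the presence and absence of agents, giving ED50 values. Positive controls were 5-fluorouracil and curcumin.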

HT-1080 = assay: Cytotoxicity against human HT1080 cells by MTT assay; format: functional; details: read-out: ED50 (the source's name)
In short: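 Human HT-1080 fibrosarcoma cells kept in Eagle's minimum essential medium with 10% fetal calf serum, 0.1% NaHCO3 and 2 mM glutamine. Viability with and without test agents was read by standard MTT assay, and ED50 was reported. 5-Fluorouracil and curcumin served as positive controls.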

## COc1cc2c(c3c1C(=O)CC(c1ccc(O)cc1)O3)[C@H](C[C@@H](O)CCc1ccc(O)cc1)C[C@H](c1ccc(O)cc1)O2 (mixture of isomers)
[1]; Mus musculus
  EC50: 42.1 µM
HT-1080; Homo sapiens, HT-1080
  EC50: 10.1 µM

## COc1cc(O)c([C@@H]2C[C@H](CCc3ccc(O)cc3)O[C@@H](c3ccc(O)cc3)C2)c2c1C(=O)CC(c1ccc(O)cc1)O2 (some centres not stated) [CALYXIN G]
[1]; Mus musculus
  EC50: 42.2 µM
HT-1080; Homo sapiens, HT-1080
  EC50: 25.9 µM

## COc1cc(O)c([C@@H]2C[C@H](CCc3ccc(O)cc3)O[C@H](c3ccc(O)cc3)C2)c2c1C(=O)CC(c1ccc(O)cc1)O2 (stereo in doubt; 3) [CALYXIN K]
[1]
  EC50: 7.73 µM
HT-1080; Homo sapiens, HT-1080
  EC50: 5.09 µM

## COc1cc(/C=C/C(=O)CC(=O)/C=C/c2ccc(O)c(OC)c2)ccc1O [CURCUMIN]
[1]; Mus musculus
  EC50: 23.2 µM
HT-1080; Homo sapiens, HT-1080
  EC50: 23.4 µM

## COc1cc(O)c([C@@H]2C[C@H](CCc3ccc(O)cc3)O[C@H](c3ccc(O)cc3)C2)c2c1C(=O)CC(c1ccc(O)cc1)O2 (stereo in doubt; 4) [CALYXIN K]
[1]
  EC50: 33 µM
HT-1080
  EC50: 4.75 µM

## COc1cc2c(c3c1C(=O)CC(c1ccc(O)cc1)O3)[C@@H]1C[C@H](CCc3ccc(O)cc3)O[C@@H]1O2 (stereo in doubt; 13) [NEOCALYXIN A]
[1]
  EC50: 78 µM
HT-1080
  EC50: 20.2 µM

## COc1cc(O)c2c(c1C(=O)/C=C/c1ccc(O)cc1)O[C@@H](c1ccc(O)cc1)[C@@H]1[C@@H](c3ccc(O)cc3)O[C@@H](CCc3ccc(O)cc3)C[C@@H]21 [CALYXIN I]
[1]; Mus musculus
  EC50: 8.39 µM
HT-1080; Homo sapiens, HT-1080
  EC50: 9.08 µM

## COc1cc(O)c([C@@H]2C[C@H](CCc3ccc(O)cc3)O[C@@H](c3ccc(O)cc3)C2)c(O)c1C(=O)/C=C/c1ccc(O)cc1 [EPICALYXIN F]
[1]; Mus musculus
  EC50: 0.89 µM
HT-1080; Homo sapiens, HT-1080
  EC50: 1.71 µM

## COc1cc2c(c3c1C(=O)CC(c1ccc(O)cc1)O3)[C@@H]1C[C@H](CCc3ccc(O)cc3)O[C@@H]1O2 (stereo in doubt; 12) [NEOCALYXIN A]
[1]; Mus musculus
  EC50: > 100 µM
HT-1080; Homo sapiens, HT-1080
  EC50: 10.7 µM

## COc1cc(O)c(C(/C=C/c2ccc(O)cc2)C[C@@H](O)CCc2ccc(O)cc2)c2c1C(=O)CC(c1ccc(O)cc1)O2 (some centres not stated) [CALYXIN E]
[1]; Mus musculus
  EC50: 98.1 µM
HT-1080; Homo sapiens, HT-1080
  EC50: 21.7 µM

## COc1cc(O)c2c(c1C(=O)/C=C/c1ccc(O)cc1)O[C@H](c1ccc(O)cc1)[C@@H]1[C@@H](c3ccc(O)cc3)O[C@@H](CCc3ccc(O)cc3)C[C@@H]21 [EPICALYXIN I]
[1]; Mus musculus
  EC50: 12.1 µM
HT-1080; Homo sapiens, HT-1080
  EC50: 5.88 µM

## COc1cc(O)c([C@@H]2C[C@H](CCc3ccc(O)cc3)O[C@H](c3ccc(O)cc3)C2)c(O)c1C(=O)/C=C/c1ccc(O)cc1 [CALYXIN B]
[1]; Mus musculus
  EC50: 10.4 µM
HT-1080; Homo sapiens, HT-1080
  EC50: 10.4 µM

## COc1cc(O)c2c(c1C(=O)/C=C/c1ccc(O)cc1)O[C@@H](c1ccc(O)cc1)C[C@H]2C[C@@H](O)CCc1ccc(O)cc1 [CALYXIN L]
[1]; Mus musculus
  EC50: 28.2 µM
HT-1080; Homo sapiens, HT-1080
  EC50: 44.3 µM

## O=c1[nH]cc(F)c(=O)[nH]1 [FLUOROURACIL]
[1]; Mus musculus
  EC50: 0.53 µM
HT-1080; Homo sapiens, HT-1080
  EC50: 8 µM

## COc1cc2c(c3c1C(=O)CC(c1ccc(O)cc1)O3)[C@@H]1C[C@H](CCc3ccc(O)cc3)O[C@H](c3ccc(O)cc3)[C@H]1[C@H](c1ccc(O)cc1)O2 (mixture of isomers) [CALYXIN J]
[1]
  EC50: 13.7 µM
HT-1080
  EC50: 0.32 µM

## COc1cc2c(c3c1C(=O)CC(c1ccc(O)cc1)O3)[C@@H]1C[C@H](CCc3ccc(O)cc3)O[C@H](c3ccc(O)cc3)[C@H]1[C@H](c1ccc(O)cc1)O2 (stereo in doubt; 7) [CALYXIN J]
[1]; Mus musculus
  EC50: 23.2 µM
HT-1080
  EC50: 8.19 µM
